Experimental data: ChEMBL document CHEMBL4813921, “Optimization of WZ4003 as NUAK inhibitors against human colorectal cancer” (Eur J Med Chem, 2021)
Calls of active or inactive are those of the source. The rule behind the calls is not given here.

Columns and labels:
[1] = target: T1, NUAK family SNF1-like kinase 1 (Homo sapiens) (UniProt O60285); experiment: Inhibition of NUAK1 (unknown origin) at 10 uM using CHKtide as substrate in presence of ATP measured after 60 mins by ADP-Glo assay
T1 sequence (whole entry): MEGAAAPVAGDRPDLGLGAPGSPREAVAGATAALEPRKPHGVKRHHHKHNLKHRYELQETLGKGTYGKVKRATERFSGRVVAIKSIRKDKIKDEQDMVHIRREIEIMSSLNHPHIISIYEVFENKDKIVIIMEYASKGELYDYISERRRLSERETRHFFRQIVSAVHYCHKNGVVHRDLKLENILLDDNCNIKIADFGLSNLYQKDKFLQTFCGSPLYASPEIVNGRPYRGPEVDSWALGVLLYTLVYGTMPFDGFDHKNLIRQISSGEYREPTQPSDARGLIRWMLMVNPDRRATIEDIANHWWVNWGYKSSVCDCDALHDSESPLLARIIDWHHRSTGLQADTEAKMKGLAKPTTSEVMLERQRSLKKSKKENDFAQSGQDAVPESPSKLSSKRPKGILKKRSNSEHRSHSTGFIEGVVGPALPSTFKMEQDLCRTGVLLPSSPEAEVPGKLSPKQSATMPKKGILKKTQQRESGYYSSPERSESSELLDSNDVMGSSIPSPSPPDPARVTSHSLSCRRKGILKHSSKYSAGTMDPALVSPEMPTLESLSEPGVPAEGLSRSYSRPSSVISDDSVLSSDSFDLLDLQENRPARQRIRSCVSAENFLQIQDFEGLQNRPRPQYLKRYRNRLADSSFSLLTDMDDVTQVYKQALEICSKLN

[2] = target: T2, NUAK family SNF1-like kinase 2 (Homo sapiens) (UniProt Q9H093); experiment: Inhibition of NUAK2 (unknown origin) at 10 uM using CHKtide as substrate in presence of ATP measured after 60 mins by ADP-Glo assay
T2 sequence (whole entry): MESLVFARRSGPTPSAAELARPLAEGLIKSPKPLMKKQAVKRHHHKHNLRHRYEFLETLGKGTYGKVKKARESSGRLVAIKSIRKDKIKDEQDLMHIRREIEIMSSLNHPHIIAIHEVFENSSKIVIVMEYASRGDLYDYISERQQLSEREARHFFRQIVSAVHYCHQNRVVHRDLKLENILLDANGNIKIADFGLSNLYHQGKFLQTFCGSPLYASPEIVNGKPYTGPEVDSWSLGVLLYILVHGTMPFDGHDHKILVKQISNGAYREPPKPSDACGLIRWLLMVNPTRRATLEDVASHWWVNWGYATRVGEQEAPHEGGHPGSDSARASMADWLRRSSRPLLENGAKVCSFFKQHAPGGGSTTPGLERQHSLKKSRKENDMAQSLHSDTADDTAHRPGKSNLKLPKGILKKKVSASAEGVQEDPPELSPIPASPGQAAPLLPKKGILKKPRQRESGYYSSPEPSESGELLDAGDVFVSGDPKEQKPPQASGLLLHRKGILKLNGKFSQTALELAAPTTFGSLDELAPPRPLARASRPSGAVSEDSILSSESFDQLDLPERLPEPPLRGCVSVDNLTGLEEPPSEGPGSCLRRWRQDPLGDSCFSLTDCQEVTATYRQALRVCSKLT

U2OS [3] = experiment: Antiproliferative activity against human U2OS cells assessed as reduction in cell viability at 10 uM measured after 1 to 5 days by MTT assay; assay type: functional; conditions: time 1-5 day
Procedure, shortened: (§1)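 MTT viability read daily over 1–5 days of exposure to 10 μM compound; mean ± SD, n = 3.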

SW480 [4] = experiment: Induction of apoptosis in human SW480 cells assessed as late apoptotic cells at 10 uM measured after 48 hrs by Annexin V-FITC/PI staining based flow cytometry method (reference value: 2.8%); assay type: functional
U2OS [5] = experiment: Induction of apoptosis in human U2OS cells assessed as early apoptotic cells at 10 uM measured after 48 hrs by Annexin V-FITC/PI staining based flow cytometry method (reference value: 2.8%); assay type: functional
HCT-116 [6] = experiment: Induction of apoptosis in human HCT-116 cells assessed as necrotic cells at 10 uM measured after 48 hrs by Annexin V-FITC/PI staining based flow cytometry method (reference value: 2.2%); assay type: functional
HCT-116 [7] = experiment: Induction of apoptosis in human HCT-116 cells assessed as viable cells at 10 uM measured after 48 hrs by Annexin V-FITC/PI staining based flow cytometry method (reference value: 95.4%); assay type: functional; conditions: read-out: Activity
HCT-116 [8] = experiment: Antiproliferative activity against human HCT-116 cells assessed as reduction in cell viability at 10 uM measured after 1 to 5 days by MTT assay relative to control; assay type: functional, cell-based; conditions: time 1-5 day; procedure, shortened: as §1
HCT-116 [9] = experiment: Induction of apoptosis in human HCT-116 cells assessed as late apoptotic cells at 10 uM measured after 48 hrs by Annexin V-FITC/PI staining based flow cytometry method (reference value: 1.6%); assay type: functional
U2OS [10] = experiment: Induction of apoptosis in human U2OS cells assessed as necrotic cells at 10 uM measured after 48 hrs by Annexin V-FITC/PI staining based flow cytometry method (reference value: 0.4%); assay type: functional
HCT-116 [11] = experiment: Antiproliferative activity against human HCT-116 cells at 2.5 to 10 uM measured after 48 hrs by EdU staining based assay; assay type: functional, cell-based; conditions: dose 2.5-10 µM
Procedure, shortened: (§2)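 Cells exposed to a range of compound concentrations for 48 h, then EdU click-chemistry staining with DAPI counterstain. Confocal high-content imaging; DAPI-positive nuclei counted as total and EdU-positive as proliferating.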

U2OS [12] = experiment: Antiproliferative activity against human U2OS cells at 2.5 to 10 uM measured after 48 hrs by EdU staining based assay; assay type: functional, cell-based; conditions: dose 2.5-10 µM; procedure, shortened: as §2
SW480 [13] = experiment: Induction of apoptosis in human SW480 cells assessed as necrotic cells at 10 uM measured after 48 hrs by Annexin V-FITC/PI staining based flow cytometry method (reference value: 1.4%); assay type: functional
SW480 [14] = experiment: Induction of apoptosis in human SW480 cells assessed as early apoptotic cells at 10 uM measured after 48 hrs by Annexin V-FITC/PI staining based flow cytometry method (reference value: 2.6%); assay type: functional
SW480 [15] = experiment: Antiproliferative activity against human SW480 cells at 2.5 to 10 uM measured after 48 hrs by EdU staining based assay; assay type: functional, cell-based; conditions: dose 2.5-10 µM; procedure, shortened: as §2
HCT-116 [16] = experiment: Induction of apoptosis in human HCT-116 cells assessed as early apoptotic cells at 10 uM measured after 48 hrs by Annexin V-FITC/PI staining based flow cytometry method (reference value: 0.8%); assay type: functional
SW480 [17] = experiment: Induction of apoptosis in human SW480 cells assessed as viable cells at 10 uM measured after 48 hrs by Annexin V-FITC/PI staining based flow cytometry method (reference value: 93.2%); assay type: functional; conditions: read-out: Activity
SW480 [18] = experiment: Antiproliferative activity against human SW480 cells assessed as reduction in cell viability at 10 uM measured after 1 to 5 days by MTT assay relative to control; assay type: functional, cell-based; conditions: time 1-5 day; procedure, shortened: as §1
U2OS [19] = experiment: Induction of apoptosis in human U2OS cells assessed as viable cells at 10 uM measured after 48 hrs by Annexin V-FITC/PI staining based flow cytometry method (reference value: 95.5%); assay type: functional; conditions: read-out: Activity
U2OS [20] = experiment: Induction of apoptosis in human U2OS cells assessed as late apoptotic cells at 10 uM measured after 48 hrs by Annexin V-FITC/PI staining based flow cytometry method (reference value: 1.3%); assay type: functional

| SMILES | inhibition [1] | inhibition [2] | inhibition at 10 µM (U2OS [3]) [%] | also measured |
| --- | --- | --- | --- | --- |
| CCC(=O)Nc1cccc(Oc2nc(Nc3ccc(N4CCC(C)CC4)cc3)ncc2Cl)c1 | 13.4% | 24.8% | 44.2 |  |
| CCC(=O)Nc1cccc(Oc2nc(Nc3ccc(N4CCCCC4)cc3OC)ncc2Cl)c1 | 13.9% | inactive | 12.9 |  |
| CCC(=O)Nc1cccc(Oc2nc(Nc3ccc(N4CCC(C)CC4)cc3OC)ncc2Cl)c1 | 9.2% | inactive | 20.9 |  |
| CCC(=O)Nc1cccc(Oc2nc(Nc3ccc(N4CCOCC4)cc3OC)ncc2Cl)c1 | 65.6% | 8.45% | 9.7 |  |
| CCC(=O)Nc1cccc(Oc2nc(Nc3ccc(N4CCC(OC)CC4)cc3OC)ncc2Cl)c1 | 5.08% | inactive | 10.8 |  |
| CCC(=O)Nc1cccc(Oc2nc(Nc3ccc(N4CCCC4)cc3OC)ncc2Cl)c1 | 25.8% | inactive | 18.5 |  |
| CCC(=O)Nc1cccc(Oc2nc(Nc3ccc(N4CCN(C)CC4)cc3OC)ncc2Cl)c1 | 85.8% | 84.8% | 47.3 | Activity (SW480 [4]): 2.7%; Activity (U2OS [5]): 6.2%; Activity (HCT-116 [6]): 3.2%; viability at 10 µM (HCT-116 [7]): 80.2%; Activity (HCT-116 [8]): Active; Activity (HCT-116 [9]): 13.7%; Activity (U2OS [10]): 0.4%; Activity (HCT-116 [11]): Active; Activity (U2OS [12]): Active; Activity (SW480 [13]): 0.8%; Activity (SW480 [14]): 2%; Activity (SW480 [15]): Active; Activity (HCT-116 [16]): 2.9%; viability at 10 µM (SW480 [17]): 94.5%; Activity (SW480 [18]): Active; viability at 10 µM (U2OS [19]): 90.8%; Activity (U2OS [20]): 2.6% |
| CCC(=O)Nc1cccc(Oc2nc(Nc3ccc(N(C)C)cc3OC)ncc2Cl)c1 | 80.6% | 15% | 4.83 |  |
| CCC(=O)Nc1cccc(Oc2nc(Nc3ccc(N4CCOCC4)cc3)ncc2Cl)c1 | 70.9% | 43.5% | 61.3 |  |
| CCC(=O)Nc1cccc(Oc2nc(Nc3ccc(N4CCCC4)cc3)ncc2Cl)c1 | inactive | inactive | 38.5 |  |
| Cc1nc(Nc2cnn(C3CCNCC3)c2)nc2c1N(C)C(=O)c1cc3ccccc3cc1N2C | 78.3% | 15.6% | 38.6 |  |

Now from value to compound, other results behind:

| inhibition [1] | inhibition [2] | SMILES | inhibition at 10 µM (U2OS [3]) [%] | also measured |
| --- | --- | --- | --- | --- |
| 85.6% | 48.8% | CCC(=O)Nc1cccc(Oc2ccnc(Nc3ccc(N4CCN(C)CC4)cc3)n2)c1 | 24 |  |
| 71.5% | 69.1% | CCC(=O)Nc1cccc(Oc2nc(Nc3ccc(N4CCN(C)CC4)cc3Cl)ncc2Cl)c1 | 34.8 |  |
| 72.6% | 31.7% | CCC(=O)Nc1cccc(Oc2nc(Nc3ccc(N(C)C)cc3)ncc2Cl)c1 | 60.3 |  |
| 9.3% | inactive | CCCN(CCC)c1ccc(Nc2ncc(Cl)c(Oc3cccc(NC(=O)CC)c3)n2)cc1 | 23.9 |  |
| 86.5% | 53.4% | CCC(=O)Nc1cccc(Oc2nc(Nc3ccc(N4CCC(OC)CC4)cc3)ncc2Cl)c1 | 48.7 |  |
| 54.4% | 21.2% | CCC(=O)Nc1cccc(Oc2nc(Nc3ccc(N(CC)CC)cc3)ncc2Cl)c1 | 38.8 |  |
| inactive | inactive | CCCN(CCC)c1ccc(Nc2ncc(Cl)c(Oc3cccc(NC(=O)CC)c3)n2)c(OC)c1 | 33.8 |  |
| 10.8% | inactive | CCC(=O)Nc1cccc(Oc2nc(Nc3ccc(N(CC)CC)cc3OC)ncc2Cl)c1 | 8.69 |  |
| 86% | 72.3% | CCC(=O)Nc1cccc(Oc2nc(Nc3ccc(N4CCCCC4)cc3)ncc2Cl)c1 | 48.4 |  |
